According to ChEMBL document CHEMBL4425129, “Exploring Basic Tail Modifications of Coumarin-Based Dual Acetylcholinesterase-Monoamine Oxidase B Inhibitors: Identification of Water-Soluble, Brain-Permeant Neuroprotective Multitarget Agents” (J Med Chem, 2016):
pIC50: −log10 of the molar value. Calls of active or inactive are those of the source. The calls are words filed in the database; no cut-off is given here.

Legend:
[1] = Lipophilicity index, Log K of the compound at 1 mM by RP-HPLC method; type: physicochemical; details: 1000 µM
[2] = target: T1, Amine oxidase [flavin-containing] A (Homo sapiens, UniProt P21397); assay: Inhibition of human recombinant MAOA expressed in microsomes of baculovirus-infected insect cell using kynuramine as substrate preincubated for 20 mins followed by protein addition measured after 30 mins by fluorescence assay
T1 sequence (P21397 whole entry): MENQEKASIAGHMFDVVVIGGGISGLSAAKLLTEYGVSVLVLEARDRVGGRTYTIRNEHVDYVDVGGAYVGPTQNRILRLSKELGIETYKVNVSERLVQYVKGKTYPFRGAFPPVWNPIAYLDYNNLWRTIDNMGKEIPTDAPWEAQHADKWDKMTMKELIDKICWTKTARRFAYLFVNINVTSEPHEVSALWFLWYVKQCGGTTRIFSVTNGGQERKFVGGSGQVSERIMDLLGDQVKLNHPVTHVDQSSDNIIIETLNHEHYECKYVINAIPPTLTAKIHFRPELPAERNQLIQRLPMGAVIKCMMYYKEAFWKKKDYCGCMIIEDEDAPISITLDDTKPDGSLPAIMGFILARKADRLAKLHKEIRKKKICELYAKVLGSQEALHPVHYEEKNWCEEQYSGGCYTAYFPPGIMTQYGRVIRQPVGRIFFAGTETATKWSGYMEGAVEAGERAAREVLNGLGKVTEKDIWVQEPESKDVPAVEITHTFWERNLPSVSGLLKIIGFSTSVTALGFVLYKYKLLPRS
In short: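 Recombinant human MAO A (baculovirus-infected insect cell microsomes) with kynuramine substrate; inhibitor preincubated 20 min at 37 °C, enzyme then added and incubated 30 min more. Fluorescence at ex/em 320/400 nm. Triplicates, three independent experiments.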

[3] = target: T2, Amine oxidase [flavin-containing] B (Homo sapiens, UniProt P27338); assay: Inhibition of human recombinant MAOB expressed in microsomes of baculovirus-infected insect cell using kynuramine as substrate preincubated for 20 mins followed by protein addition measured after 30 mins by fluorescence assay
T2 sequence (P27338 whole entry): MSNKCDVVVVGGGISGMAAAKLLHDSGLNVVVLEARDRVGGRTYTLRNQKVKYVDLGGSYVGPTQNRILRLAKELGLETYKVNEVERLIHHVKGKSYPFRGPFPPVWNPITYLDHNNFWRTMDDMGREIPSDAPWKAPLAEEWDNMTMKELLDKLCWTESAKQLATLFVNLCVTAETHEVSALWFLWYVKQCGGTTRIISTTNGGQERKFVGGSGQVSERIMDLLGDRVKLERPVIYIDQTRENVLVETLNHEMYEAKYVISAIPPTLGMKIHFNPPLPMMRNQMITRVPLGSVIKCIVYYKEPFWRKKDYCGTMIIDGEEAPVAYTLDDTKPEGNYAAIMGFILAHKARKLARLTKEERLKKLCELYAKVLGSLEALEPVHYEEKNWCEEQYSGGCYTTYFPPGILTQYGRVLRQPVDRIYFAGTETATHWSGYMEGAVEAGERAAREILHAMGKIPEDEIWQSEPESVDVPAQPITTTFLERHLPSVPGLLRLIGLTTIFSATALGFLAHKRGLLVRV

[4] = target: Acetylcholinesterase (Electrophorus electricus, UniProt O42275); assay: Inhibition of electric eel AChE using acetylthiocholine iodide as substrate preincubated for 20 mins followed by substrate addition measured for 5 mins by spectrophotometric Ellman's method
[5] = target: Cholinesterase (Equus caballus) (UniProt P81908); assay: Inhibition of equine serum BChE at 10 uM using butyrylthiocholine iodide as substrate preincubated for 20 mins followed by substrate addition measured for 5 mins by spectrophotometric Ellman's method relative to control
In short: (§1)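 BChE from equine serum (13 U/mg), Ellman spectrophotometric method run in 96-well format. Seven inhibitor concentrations, 10^-4 to 10^-10 M, each in triplicate. IC50 from non-linear regression of response against log(concentration). […] Mean of three independent experiments.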

[6] = organism: Homo sapiens; assay: Selectivity index, ratio of IC50 for human recombinant MAOA to IC50 for human recombinant MAOB
[7] = target: Cholinesterase (Equus caballus, UniProt P81908); assay: Inhibition of equine serum BChE using butyrylthiocholine iodide as substrate preincubated for 20 mins followed by substrate addition measured for 5 mins by spectrophotometric Ellman's method; in short: as §1
[8] = tested on: SH-SY5Y; assay: Neuroprotective activity against oligomycin-A-induced oxidative injury in human SH-SY5Y cells assessed as increase in cell viability at 1 uM after 24 hrs by MTT assay; type: functional, cell-based
In short: (§2)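 SH-SY5Y cells incubated 24 h with compound at 1 or 10 µM together with H2O2 300 µM, oligomycin-A 10 µM or rotenone 20 µM. Viability by MTT, as % of cells given neither insult nor compound. Triplicates, three repeats; mean ± SD; two-way ANOVA with Bonferroni post hoc test.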

[9] = tested on: SH-SY5Y; assay: Neuroprotective activity against oligomycin-A-induced oxidative injury in human SH-SY5Y cells assessed as increase in cell viability at 10 uM after 24 hrs by MTT assay; type: functional, cell-based; in short: as §2
[10] = Kinetic aqueous solubility of the compound in Tris-HCl buffer at pH 7.4 by turbidimetric method; type: physicochemical; details: buffer
In short: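 DMSO stocks added in portions to 50 mM Tris-HCl pH 7.4 at room temperature. Light scattering read as UV absorbance increase at 580–780 nm; solubility from a bilinear fit of absorbance versus µL DMSO. Reported as logS (mol/L), mean ± SEM of three independent assays.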

[11] = tested on: SH-SY5Y; assay: Neuroprotective activity against H2O2-induced oxidative injury in human SH-SY5Y cells assessed as increase in cell viability at 1 to 10 uM after 24 hrs by MTT assay; type: functional, cell-based; in short: as §2
[12] = tested on: SH-SY5Y; assay: Neuroprotective activity against rotenone-induced oxidative injury in human SH-SY5Y cells assessed as increase in cell viability at 1 uM after 24 hrs by MTT assay; type: functional, cell-based; in short: as §2
[13] = tested on: SH-SY5Y; assay: Cytotoxicity against human SH-SY5Y cells assessed as inhibition of cell growth after 24 hrs by MTT assay; type: cell-based
In short: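 SH-SY5Y cells exposed 24 h at 37 °C to 0.1, 1, 5, 10 and 50 µM; viability read by MTT at 570 nm versus untreated cells. […] Means ± SD, n = 3.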

[14] = tested on: SH-SY5Y; assay: Neuroprotective activity against rotenone-induced oxidative injury in human SH-SY5Y cells assessed as increase in cell viability at 10 uM after 24 hrs by MTT assay; type: functional, cell-based; in short: as §2

Chain of Cholinesterase (Equus caballus) (P81908 whole entry): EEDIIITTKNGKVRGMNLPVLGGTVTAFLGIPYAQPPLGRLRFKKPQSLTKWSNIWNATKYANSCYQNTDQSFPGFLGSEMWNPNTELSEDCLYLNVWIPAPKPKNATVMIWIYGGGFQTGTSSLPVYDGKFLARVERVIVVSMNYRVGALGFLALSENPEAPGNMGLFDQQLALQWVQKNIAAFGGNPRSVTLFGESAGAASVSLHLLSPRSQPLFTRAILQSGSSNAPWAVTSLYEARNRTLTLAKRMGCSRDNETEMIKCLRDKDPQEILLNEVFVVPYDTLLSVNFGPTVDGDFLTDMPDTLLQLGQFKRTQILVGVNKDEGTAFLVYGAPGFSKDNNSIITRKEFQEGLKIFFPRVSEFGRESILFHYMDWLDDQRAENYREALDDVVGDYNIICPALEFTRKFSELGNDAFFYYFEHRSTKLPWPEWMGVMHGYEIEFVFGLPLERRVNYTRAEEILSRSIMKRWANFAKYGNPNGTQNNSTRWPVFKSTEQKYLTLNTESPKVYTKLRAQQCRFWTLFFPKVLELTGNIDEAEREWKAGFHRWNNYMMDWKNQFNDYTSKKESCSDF
Chain of Cholinesterase (P81908 whole entry): as above
Chain of Acetylcholinesterase (O42275 whole entry): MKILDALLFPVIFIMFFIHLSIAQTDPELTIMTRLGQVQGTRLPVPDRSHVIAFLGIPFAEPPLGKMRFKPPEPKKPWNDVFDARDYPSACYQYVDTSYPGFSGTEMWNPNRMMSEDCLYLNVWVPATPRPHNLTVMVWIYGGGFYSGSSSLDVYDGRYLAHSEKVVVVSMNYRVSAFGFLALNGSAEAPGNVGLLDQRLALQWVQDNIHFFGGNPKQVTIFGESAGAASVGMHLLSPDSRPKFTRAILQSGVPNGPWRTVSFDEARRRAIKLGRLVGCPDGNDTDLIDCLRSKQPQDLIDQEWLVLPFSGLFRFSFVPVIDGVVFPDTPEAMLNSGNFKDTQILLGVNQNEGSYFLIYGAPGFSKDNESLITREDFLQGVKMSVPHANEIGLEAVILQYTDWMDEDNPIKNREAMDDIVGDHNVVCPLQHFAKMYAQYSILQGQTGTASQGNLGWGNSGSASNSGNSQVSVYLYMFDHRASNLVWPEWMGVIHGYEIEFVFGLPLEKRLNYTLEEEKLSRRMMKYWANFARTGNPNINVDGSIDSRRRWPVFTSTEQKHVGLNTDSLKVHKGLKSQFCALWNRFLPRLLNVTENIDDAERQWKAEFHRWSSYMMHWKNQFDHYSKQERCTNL

| SMILES | pIC50 [2] | pIC50 [3] | pIC50 [4] | inhibition [5] [%] | pIC50 [7] | also measured |
| --- | --- | --- | --- | --- | --- | --- |
| CN(Cc1ccccc1)Cc1ccc(COc2ccc3c(CO)cc(=O)oc3c2)cc1 | – | – | – | – | – | log K [1]: 1.87 |
| Cc1c(C)c2ccc(OC3CCN(C)CC3)cc2oc1=O | 4.93 | 6.56 | 5.89 | 11 | – | – |
| Cc1c(C)c2ccc(OCC3CCN(C)CC3)cc2oc1=O | 4.78 | 6.53 | 6.17 | 14 | – | – |
| Cc1c(C)c2ccc(OC3CCN(Cc4ccc(Cl)cc4)CC3)cc2oc1=O | 5.80 | 6.06 | 5.81 | 29 | – | Ratio IC50 [6]: 2 |
| CCCCN1CCC(Oc2ccc3c(C)c(C)c(=O)oc3c2)CC1 | 4.62 | 5.85 | 6.00 | 35 | – | – |
| Cc1c(C)c2ccc(OC3CCN(Cc4cccc(Cl)c4)CC3)cc2oc1=O | 6.06 | 6.55 | 5.97 | 28 | – | – |
| Cc1c(C)c2ccc(OCC3CCN(Cc4ccccc4)CC3)cc2oc1=O.Cl | 5.62 | 6.98 | 5.78 | – | 5.33 | Activity [8]: inactive; Activity [9]: inactive; log(Kinetic_solubility) [10]: -4.25; log K [1]: 1.98 |
| Cc1c(C)c2ccc(OC3CCN(CCc4ccccc4)CC3)cc2oc1=O | 4.91 | 5.60 | 5.78 | – | 5.75 | – |
| Cc1c(C)c2ccc(OC3CCN(Cc4ccc(C#N)cc4)CC3)cc2oc1=O | 5.89 | 6.18 | 6.01 | 48 | – | Ratio IC50 [6]: 2 |
| Cc1c(C)c2ccc(OCCCN3CCc4ccccc4C3)cc2oc1=O | 5.57 | 6.53 | 5.91 | – | 6.02 | – |
| Cc1c(C)c2ccc(OCC3CCN(Cc4cccc(Cl)c4)CC3)cc2oc1=O | 6.15 | 7.05 | 5.99 | – | 5.22 | Activity [8]: inactive |
| Cc1c(C)c2ccc(OCCCCN3CCc4ccccc4C3)cc2oc1=O | 5.65 | 6.21 | 5.94 | – | 5.58 | – |
| Cc1c(C)c2ccc(OC3CCN(CC(=O)c4ccccc4)CC3)cc2oc1=O | 5.71 | 6.94 | 5.42 | 45 | – | – |
| Cc1c(C)c2ccc(OC3CCN(Cc4ccccc4)CC3)cc2oc1=O | 5.44 | 6.35 | 6.11 | – | 5.02 | – |
| Cc1c(C)c2ccc(OCC3CCN(Cc4ccc(C#N)cc4)CC3)cc2oc1=O | 5.00 | 6.26 | 5.74 | 27 | – | – |
| Cc1c(C)c2ccc(OCC3CCCN(Cc4ccc(F)cc4)C3)cc2oc1=O (racemic) | 5.95 | 6.79 | 5.84 | – | 5.43 | Activity [11]: Active; Activity [12]: Active |
| Cc1c(C)c2ccc(OCC3CCCN(Cc4ccc(Cl)cc4)C3)cc2oc1=O (racemic) | 6.09 | 7.30 | 5.54 | – | 5.23 | – |
| Cc1c(C)c2ccc(OCC3CCCN(Cc4cccc(Cl)c4)C3)cc2oc1=O (racemic) | 6.01 | 7.44 | 5.93 | – | 5.33 | pIC50 [13]: 4.89; Activity [11]: Active; Activity [9]: inactive |
| Cc1c(C)c2ccc(OCC3CCCN(Cc4ccc(C#N)cc4)C3)cc2oc1=O (racemic) | 5.35 | 7.47 | 5.55 | 36 | – | Ratio IC50 [6]: 133 |
| Cc1c(C)c2ccc(OCC3CCCN(Cc4ccc(S(C)(=O)=O)cc4)C3)cc2oc1=O (racemic) | 6.68 | 6.95 | 6.07 | 10 | – | – |
| COc1ccc(CN2CCCC(COc3ccc4c(C)c(C)c(=O)oc4c3)C2)cc1OC (racemic) | 5.76 | 7.05 | 5.66 | – | 5.22 | pIC50 [13]: 5.00; Activity [8]: inactive; Activity [9]: inactive |
| Cc1c(C)c2ccc(OCC3CCCN(Cc4cccc(Br)c4)C3)cc2oc1=O (racemic) | – | – | – | 30 | – | Activity [11]: Active; Activity [8]: Active; Activity [9]: Active; Activity [12]: Active; Activity [14]: Active |
| Cc1c(C)c2ccc(OCC3CCCN(Cc4ccccc4)C3)cc2oc1=O (racemic) | – | – | – | – | – | Activity [11]: Active; Activity [8]: Active; Activity [9]: Active; Activity [12]: Active; Activity [14]: Active |
| Cc1c(C)c2ccc(OCC3CCCN(Cc4cccc(Br)c4)C3)cc2oc1=O (single isomer, unassigned; (+)) [listing 1 of 2 here] | 6.27 | 7.59 | 5.49 | – | – | – |
| Cc1c(C)c2ccc(OCC3CCCN(Cc4cccc(Br)c4)C3)cc2oc1=O (single isomer, unassigned; (+)) [listing 2 of 2 here] | – | – | – | 36 | – | Ratio IC50 [6]: 21 |
| Cc1c(C)c2ccc(OCC3CCCN(Cc4cccc(Br)c4)C3)cc2oc1=O (single isomer, unassigned; (-)) [listing 1 of 2 here] | 5.95 | 6.71 | 5.76 | – | – | – |
| Cc1c(C)c2ccc(OCC3CCCN(Cc4ccccc4)C3)cc2oc1=O (single isomer, unassigned; (-)) | 5.64 | – | 6.11 | – | 5.09 | – |
| Cc1c(C)c2ccc(OCC3CCCN(Cc4cccc(Br)c4)C3)cc2oc1=O (single isomer, unassigned; (-)) [listing 2 of 2 here] | – | – | – | 26 | – | – |
| Cc1c(C)c2ccc(OCC3CCCN(Cc4ccccc4)C3)cc2oc1=O (stereo in doubt; (+)-5b) | 5.42 | – | 5.74 | – | 5.54 | – |
